Results from ChEMBL document CHEMBL5661979, “Pharmacological inhibition of BMK1 suppresses tumor growth through promyelocytic leukemia protein” (Cancer Cell, 2010).
Calls of active or inactive are those of the source. The rule behind the calls is not given here.

Tests used:
[1] = target: Serine/threonine-protein kinase ATR (Homo sapiens, UniProt Q13535); assay: Inhibition of ATR in human HeLa cells lysate at 2 uM pre incubated for 15 mins followed by ATP acyl phosphate probe addition and measured after 10 mins by LC-MS/MS analysis relative to control; type: subcellular; conditions: time 25.0 min
Chain of Serine/threonine-protein kinase ATR (Q13535 whole entry, looked up, the tested form may be a part): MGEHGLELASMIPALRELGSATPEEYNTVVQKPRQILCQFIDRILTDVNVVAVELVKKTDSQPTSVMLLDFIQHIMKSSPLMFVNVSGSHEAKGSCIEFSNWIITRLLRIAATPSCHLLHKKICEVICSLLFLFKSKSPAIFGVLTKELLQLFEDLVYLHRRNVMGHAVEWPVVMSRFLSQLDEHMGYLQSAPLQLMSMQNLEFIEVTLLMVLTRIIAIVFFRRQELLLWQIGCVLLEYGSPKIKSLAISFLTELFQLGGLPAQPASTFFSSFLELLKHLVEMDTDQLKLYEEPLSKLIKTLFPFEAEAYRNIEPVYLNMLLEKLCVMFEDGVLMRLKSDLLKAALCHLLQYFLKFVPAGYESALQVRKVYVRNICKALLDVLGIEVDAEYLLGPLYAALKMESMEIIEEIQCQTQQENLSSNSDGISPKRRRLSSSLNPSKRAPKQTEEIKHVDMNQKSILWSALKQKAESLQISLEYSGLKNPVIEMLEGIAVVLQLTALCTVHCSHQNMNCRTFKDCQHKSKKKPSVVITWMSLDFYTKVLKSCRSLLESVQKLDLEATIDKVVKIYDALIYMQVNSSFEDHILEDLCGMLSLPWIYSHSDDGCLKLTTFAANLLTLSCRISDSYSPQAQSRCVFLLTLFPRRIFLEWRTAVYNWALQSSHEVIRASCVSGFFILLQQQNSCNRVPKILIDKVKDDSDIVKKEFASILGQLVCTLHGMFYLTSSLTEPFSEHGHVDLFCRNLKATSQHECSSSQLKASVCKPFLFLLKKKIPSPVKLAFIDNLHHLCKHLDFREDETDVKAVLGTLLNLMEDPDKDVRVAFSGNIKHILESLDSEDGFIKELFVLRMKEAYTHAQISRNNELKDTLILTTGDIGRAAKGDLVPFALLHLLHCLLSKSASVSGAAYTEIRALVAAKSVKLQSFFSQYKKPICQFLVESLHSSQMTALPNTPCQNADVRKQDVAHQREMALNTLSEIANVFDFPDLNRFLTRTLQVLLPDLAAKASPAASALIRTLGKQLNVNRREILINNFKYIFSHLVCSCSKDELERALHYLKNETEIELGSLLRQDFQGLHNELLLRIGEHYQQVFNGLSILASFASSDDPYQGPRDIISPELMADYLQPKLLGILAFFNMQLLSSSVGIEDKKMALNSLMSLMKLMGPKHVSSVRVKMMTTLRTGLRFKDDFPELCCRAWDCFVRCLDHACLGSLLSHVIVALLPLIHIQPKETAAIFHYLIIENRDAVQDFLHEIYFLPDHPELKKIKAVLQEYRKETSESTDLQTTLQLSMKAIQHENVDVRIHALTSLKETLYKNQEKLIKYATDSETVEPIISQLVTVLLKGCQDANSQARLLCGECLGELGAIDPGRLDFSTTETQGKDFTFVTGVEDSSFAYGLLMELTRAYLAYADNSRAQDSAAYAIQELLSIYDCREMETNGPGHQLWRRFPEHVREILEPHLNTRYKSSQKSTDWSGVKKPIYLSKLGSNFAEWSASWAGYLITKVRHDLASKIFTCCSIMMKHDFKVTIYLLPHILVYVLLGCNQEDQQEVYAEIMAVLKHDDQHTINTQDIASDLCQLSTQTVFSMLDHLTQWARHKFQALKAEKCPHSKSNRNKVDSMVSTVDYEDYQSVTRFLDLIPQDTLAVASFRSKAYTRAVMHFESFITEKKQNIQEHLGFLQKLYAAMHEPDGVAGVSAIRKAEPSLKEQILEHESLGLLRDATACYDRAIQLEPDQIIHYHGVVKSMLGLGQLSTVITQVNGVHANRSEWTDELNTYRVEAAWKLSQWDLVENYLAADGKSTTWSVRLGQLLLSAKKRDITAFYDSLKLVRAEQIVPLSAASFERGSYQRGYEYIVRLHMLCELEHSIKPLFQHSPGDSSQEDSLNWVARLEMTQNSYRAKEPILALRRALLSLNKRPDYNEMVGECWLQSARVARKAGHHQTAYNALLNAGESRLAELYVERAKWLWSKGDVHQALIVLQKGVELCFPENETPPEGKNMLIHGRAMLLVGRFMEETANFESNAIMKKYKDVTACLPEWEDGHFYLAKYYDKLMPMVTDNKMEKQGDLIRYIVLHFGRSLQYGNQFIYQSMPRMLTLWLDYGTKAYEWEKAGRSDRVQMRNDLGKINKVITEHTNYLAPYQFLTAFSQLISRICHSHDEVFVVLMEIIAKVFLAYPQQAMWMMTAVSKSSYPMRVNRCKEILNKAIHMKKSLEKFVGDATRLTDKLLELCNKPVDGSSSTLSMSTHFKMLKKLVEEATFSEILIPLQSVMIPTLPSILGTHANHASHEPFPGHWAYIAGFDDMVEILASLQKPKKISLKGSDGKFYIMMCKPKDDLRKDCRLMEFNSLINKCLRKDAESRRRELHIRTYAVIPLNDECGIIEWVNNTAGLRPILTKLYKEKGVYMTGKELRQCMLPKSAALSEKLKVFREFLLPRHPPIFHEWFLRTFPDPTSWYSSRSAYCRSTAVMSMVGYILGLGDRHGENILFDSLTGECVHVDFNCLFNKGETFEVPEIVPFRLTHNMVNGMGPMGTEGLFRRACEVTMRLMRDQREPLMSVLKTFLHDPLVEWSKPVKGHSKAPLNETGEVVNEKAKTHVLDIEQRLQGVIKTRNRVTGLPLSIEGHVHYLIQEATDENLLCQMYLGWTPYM
Outline: (§1)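 KiNativ-type profiling in HeLa lysate (5 mg/mL total protein). Lysate preincubated 15 min with inhibitor at 50, 10, 2, 0.8 or 0 μM, then ATP or ADP acylphosphate probe added (5 μM final) for 10 min. Reaction stopped with urea and analysed by targeted MS, using up to four fragment ions per kinase peptide-probe conjugate. % inhibition calculated against untreated lysate. Duplicate reactions.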

[2] = target: T1, Mitogen-activated protein kinase 14 (Homo sapiens, UniProt Q16539); assay: Inhibition of P38alpha interaction site in human HeLa cells lysate at 50 uM pre incubated for 15 mins followed by ATP acyl phosphate probe addition and measured after 10 mins by LC-MS/MS analysis relative to control; type: subcellular; conditions: time 25.0 min
T1 sequence (Q16539 whole entry): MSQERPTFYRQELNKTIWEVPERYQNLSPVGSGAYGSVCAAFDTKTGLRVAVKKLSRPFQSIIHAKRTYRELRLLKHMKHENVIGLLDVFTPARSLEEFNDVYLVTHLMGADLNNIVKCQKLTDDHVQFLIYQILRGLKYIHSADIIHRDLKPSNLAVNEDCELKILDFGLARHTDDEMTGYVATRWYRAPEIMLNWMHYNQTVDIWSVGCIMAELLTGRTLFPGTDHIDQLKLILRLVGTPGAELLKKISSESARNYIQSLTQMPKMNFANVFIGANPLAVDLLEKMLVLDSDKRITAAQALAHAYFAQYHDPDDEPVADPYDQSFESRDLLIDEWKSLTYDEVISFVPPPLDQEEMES

[3] = target: Calcium/calmodulin-dependent protein kinase type 1D (Homo sapiens, UniProt Q8IU85); assay: Inhibition of CAMK1d in human HeLa cells lysate at 2 uM pre incubated for 15 mins followed by ATP acyl phosphate probe addition and measured after 10 mins by LC-MS/MS analysis relative to control; type: subcellular; conditions: time 25.0 min; outline: as §1
[4] = target: MAP/microtubule affinity-regulating kinase 3 (Homo sapiens, UniProt P27448); assay: Inhibition of MARK3 in human HeLa cells lysate pre incubated for 15 mins followed by ATP acyl phosphate probe addition and measured after 10 mins by LC-MS/MS analysis; type: subcellular
[5] = target: Serine/threonine-protein kinase PLK1 (Homo sapiens, UniProt P53350); assay: Inhibition of PLK1 K2 site in human HeLa cells lysate pre incubated for 15 mins followed by ATP acyl phosphate probe addition and measured after 10 mins by LC-MS/MS analysis; type: subcellular
[6] = target: T2, Serine/threonine-protein kinase Sgk3 (Homo sapiens, UniProt Q96BR1); assay: Inhibition of SGK3 K2 site in human HeLa cells lysate pre incubated for 15 mins followed by ATP acyl phosphate probe addition and measured after 10 mins by LC-MS/MS analysis; type: subcellular
T2 sequence (Q96BR1 whole entry): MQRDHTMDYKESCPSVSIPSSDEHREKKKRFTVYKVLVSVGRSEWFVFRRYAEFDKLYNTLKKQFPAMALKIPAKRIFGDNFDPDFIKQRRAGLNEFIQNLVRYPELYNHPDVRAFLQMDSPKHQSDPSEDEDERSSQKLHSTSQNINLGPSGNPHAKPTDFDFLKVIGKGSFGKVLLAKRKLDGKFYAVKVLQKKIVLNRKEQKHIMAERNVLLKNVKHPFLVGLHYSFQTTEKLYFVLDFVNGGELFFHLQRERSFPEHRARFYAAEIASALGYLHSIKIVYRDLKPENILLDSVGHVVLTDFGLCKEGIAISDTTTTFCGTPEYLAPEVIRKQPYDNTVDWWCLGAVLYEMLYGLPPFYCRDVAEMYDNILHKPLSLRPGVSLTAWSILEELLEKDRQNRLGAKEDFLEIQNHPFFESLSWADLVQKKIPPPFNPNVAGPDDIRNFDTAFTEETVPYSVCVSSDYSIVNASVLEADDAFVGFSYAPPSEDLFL

Ephrin type-B receptor 4 = Ephrin type-B receptor 4 (Homo sapiens, UniProt P54760); assay: Inhibition of EphB4 in human HeLa cells lysate pre incubated for 15 mins followed by ATP acyl phosphate probe addition and measured after 10 mins by LC-MS/MS analysis; type: subcellular
Chain of Ephrin type-B receptor 4 (P54760 whole entry): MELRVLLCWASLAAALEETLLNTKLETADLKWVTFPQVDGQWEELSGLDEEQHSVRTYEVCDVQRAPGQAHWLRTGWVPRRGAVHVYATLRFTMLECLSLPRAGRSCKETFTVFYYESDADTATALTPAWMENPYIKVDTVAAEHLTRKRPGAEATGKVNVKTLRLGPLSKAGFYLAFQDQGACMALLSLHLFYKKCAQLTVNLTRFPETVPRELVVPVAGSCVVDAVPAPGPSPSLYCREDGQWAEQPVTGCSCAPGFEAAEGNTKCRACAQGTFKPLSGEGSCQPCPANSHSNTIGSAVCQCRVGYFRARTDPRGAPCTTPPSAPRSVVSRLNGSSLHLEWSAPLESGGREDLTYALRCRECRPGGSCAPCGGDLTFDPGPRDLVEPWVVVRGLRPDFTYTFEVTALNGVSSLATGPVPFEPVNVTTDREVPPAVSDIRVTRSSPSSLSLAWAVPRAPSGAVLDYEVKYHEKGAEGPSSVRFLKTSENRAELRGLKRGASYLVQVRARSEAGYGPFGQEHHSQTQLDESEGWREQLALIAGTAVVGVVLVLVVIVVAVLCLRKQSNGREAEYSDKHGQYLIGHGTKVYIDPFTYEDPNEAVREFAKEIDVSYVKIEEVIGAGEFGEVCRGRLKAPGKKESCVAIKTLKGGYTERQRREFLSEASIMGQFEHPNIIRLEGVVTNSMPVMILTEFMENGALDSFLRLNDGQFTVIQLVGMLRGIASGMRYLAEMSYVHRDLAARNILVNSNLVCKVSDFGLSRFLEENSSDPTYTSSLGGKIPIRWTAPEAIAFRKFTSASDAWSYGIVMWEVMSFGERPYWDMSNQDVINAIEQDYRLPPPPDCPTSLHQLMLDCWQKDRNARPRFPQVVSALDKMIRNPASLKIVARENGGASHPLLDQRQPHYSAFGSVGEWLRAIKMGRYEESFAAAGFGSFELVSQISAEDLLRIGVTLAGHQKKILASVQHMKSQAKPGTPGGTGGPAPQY

[7] = Inhibition of CDK5/PRKX/PRKY in human HeLa cells lysate at 50 uM pre incubated for 15 mins followed by ADP acyl phosphate probe addition and measured after 10 mins by LC-MS/MS analysis relative to control; conditions: 25 min, condition cancer
Outline: (§2)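 KiNativ profiling in HeLa lysate (5 mg/mL total protein). Lysate incubated 15 min with inhibitor at 50, 10, 2, 0.8 or 0 μM. ATP or ADP acylphosphate probe then added (5 μM final) and reacted 10 min. Reaction stopped with urea and analysed by targeted MS, using up to four fragment ions per kinase peptide-probe conjugate. % inhibition taken against untreated lysate. Run in duplicate.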

[8] = Toxicity in C57Bl/6 mouse assessed as effect on phosphorus level at 50 mg/kg, ip for 14 days (reference value: 6.8 mg/dl); type: organism-based; conditions: in vivo, 336 h, time 14 day
[9] = target: Protein kinase C theta type (Homo sapiens, UniProt Q04759); assay: Inhibition of PKCtheta in human HeLa cells lysate at 50 uM pre incubated for 15 mins followed by ATP acyl phosphate probe addition and measured after 10 mins by LC-MS/MS analysis relative to control; type: subcellular; conditions: time 25.0 min
[10] = Inhibition of PKD1/2 in human HeLa cells lysate at 2 uM pre incubated for 15 mins followed by ATP acyl phosphate probe addition and measured after 10 mins by LC-MS/MS analysis relative to control; conditions: 25 min, condition cancer
[11] = target: Calcium/calmodulin-dependent protein kinase type II subunit gamma (Homo sapiens, UniProt Q13555); assay: Inhibition of CAMK2g in human HeLa cells lysate pre incubated for 15 mins followed by ATP acyl phosphate probe addition and measured after 10 mins by LC-MS/MS analysis; type: subcellular; outline: as §2
Chain of Calcium/calmodulin-dependent protein kinase type II subunit gamma (Q13555 whole entry): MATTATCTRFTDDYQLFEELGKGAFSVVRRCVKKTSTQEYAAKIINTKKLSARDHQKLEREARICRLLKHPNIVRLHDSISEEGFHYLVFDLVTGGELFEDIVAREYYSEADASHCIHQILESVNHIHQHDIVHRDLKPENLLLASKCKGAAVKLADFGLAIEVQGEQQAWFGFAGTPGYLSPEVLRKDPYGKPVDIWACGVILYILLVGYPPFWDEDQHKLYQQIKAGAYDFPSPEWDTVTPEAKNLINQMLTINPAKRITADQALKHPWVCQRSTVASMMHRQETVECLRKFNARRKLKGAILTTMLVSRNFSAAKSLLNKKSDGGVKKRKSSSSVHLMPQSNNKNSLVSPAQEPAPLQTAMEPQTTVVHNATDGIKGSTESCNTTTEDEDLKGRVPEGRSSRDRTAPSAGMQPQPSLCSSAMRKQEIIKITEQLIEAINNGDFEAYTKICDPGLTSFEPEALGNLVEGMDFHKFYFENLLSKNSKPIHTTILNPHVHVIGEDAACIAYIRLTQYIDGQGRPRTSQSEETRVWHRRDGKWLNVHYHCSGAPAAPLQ

[12] = target: T3, Dual specificity mitogen-activated protein kinase kinase 5 (Homo sapiens) (UniProt Q13163); assay: Inhibition of MAP2K5 in human HeLa cells lysate upto 50 uM pre incubated for 15 mins followed by ADP acyl phosphate probe addition and measured after 10 mins by LC-MS/MS analysis; type: subcellular; conditions: time 25.0 min
T3 sequence (whole entry): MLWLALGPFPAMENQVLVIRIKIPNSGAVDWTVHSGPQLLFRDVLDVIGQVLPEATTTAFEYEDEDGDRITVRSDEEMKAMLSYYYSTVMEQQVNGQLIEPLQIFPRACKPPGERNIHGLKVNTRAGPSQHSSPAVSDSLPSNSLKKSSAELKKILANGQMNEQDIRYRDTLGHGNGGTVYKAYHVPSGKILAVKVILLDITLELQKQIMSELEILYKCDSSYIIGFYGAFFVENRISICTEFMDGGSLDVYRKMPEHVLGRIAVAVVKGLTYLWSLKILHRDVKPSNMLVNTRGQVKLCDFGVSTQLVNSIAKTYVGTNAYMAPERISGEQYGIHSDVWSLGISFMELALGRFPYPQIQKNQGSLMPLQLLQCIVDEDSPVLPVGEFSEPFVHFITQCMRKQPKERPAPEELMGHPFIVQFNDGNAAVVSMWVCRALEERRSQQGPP

[13] = target: T1, Mitogen-activated protein kinase 14; assay: Inhibition of p38a in human HeLa cells lysate at 50 uM pre incubated for 15 mins followed by ATP acyl phosphate probe addition and measured after 10 mins by LC-MS/MS analysis relative to control; type: subcellular; conditions: time 25.0 min
[14] = Inhibition of PRKX/PRKY in human HeLa cells lysate at 2 uM pre incubated for 15 mins followed by ADP acyl phosphate probe addition and measured after 10 mins by LC-MS/MS analysis relative to control; conditions: 25 min, condition cancer
[15] = target: Glycogen synthase kinase-3 alpha (Homo sapiens, UniProt P49840); assay: Inhibition of GSK3A in human HeLa cells lysate pre incubated for 15 mins followed by ATP acyl phosphate probe addition and measured after 10 mins by LC-MS/MS analysis; type: subcellular
Chain of Glycogen synthase kinase-3 alpha (P49840 whole entry): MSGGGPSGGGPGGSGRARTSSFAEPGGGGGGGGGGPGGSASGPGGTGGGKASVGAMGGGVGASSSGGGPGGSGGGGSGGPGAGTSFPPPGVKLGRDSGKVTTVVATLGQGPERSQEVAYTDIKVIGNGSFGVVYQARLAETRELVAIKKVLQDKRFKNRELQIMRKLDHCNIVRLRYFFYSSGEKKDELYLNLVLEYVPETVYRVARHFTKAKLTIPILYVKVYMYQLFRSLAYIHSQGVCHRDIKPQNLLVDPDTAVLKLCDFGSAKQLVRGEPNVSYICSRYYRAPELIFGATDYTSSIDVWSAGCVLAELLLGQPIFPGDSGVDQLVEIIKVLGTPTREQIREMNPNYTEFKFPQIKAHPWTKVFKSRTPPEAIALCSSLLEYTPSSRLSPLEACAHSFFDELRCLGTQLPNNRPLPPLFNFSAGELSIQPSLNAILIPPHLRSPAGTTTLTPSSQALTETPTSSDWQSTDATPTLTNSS

Question: What does the source list for CCOc1cc(N2CCC(O)CC2)ccc1Nc1ncc2c(n1)N(C)c1ccccc1C(=O)N2C?
Answer: inhibition [1]: 25.9%; inhibition [2]: -2.5%; inhibition [3]: 4.4%; IC50 [4]: > 50 µM; IC50 [5]: > 50 µM; IC50 [6]: > 50 µM; IC50 (Ephrin type-B receptor 4): > 50 µM; inhibition at 50 µM [7]: -10%; Activity [8]: 6.4 mg/dL; inhibition [9]: 1.8%; inhibition at 2 µM [10]: 27.1%; IC50 [11]: > 50 µM; inhibition [12]: inactive; inhibition [13]: 31.4%; inhibition at 2 µM [14]: 25.5%; IC50 [15]: > 50 µM
